Here are results for 23 molecules from ChEMBL document CHEMBL1133010, “Structure-function studies of polymyxin B nonapeptide: implications to sensitization of gram-negative bacteria” (J Med Chem, 2000).

Type in all cases: functional
For experiment [1], the system named is Escherichia coli. Nature of the experiment: Relative sensitizing activity against Escherichia coli was determined as a percent of pPMBN (50 ug/mL) as a control. In a few lines:
(§1)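 Clinical isolates at 1 × 10^5 CFU per well, in ISB with a 2-fold serial dilution (1000-0.5 µg/mL) of novobiocin. Peptide added at 50 µg/mL final. Incubated 20 h at 37 °C and read by visible growth. Sensitizing activity is the fold drop in novobiocin MIC with versus without peptide, expressed as percent of that given by 50 µg/mL pPMBN.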

The test system of experiment [2] is Klebsiella pneumoniae. Kind of experiment: Relative sensitizing activity against Klebsiella pneumoniae was determined as a percent of pPMBN (50 ug/mL) as a control. In a few lines: as §1
The subject of experiment [3] is Escherichia coli. Kind of experiment: Maximal displacement of dansyl-PMBN from Escherichia coli LPS. In a few lines: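 Fluorescence displacement assay. E. coli LPS (3 µg/mL, ~2 × 10^-7 M) in 5 mM HEPES pH 7.2 was pre-equilibrated with dansyl-PMBN (0.55 µM). Peptide was added stepwise at 5-min intervals from 1 × 10^-5 to 1 × 10^-3 M stocks. Fluorescence read at excitation 340 nm and emission 485 nm after each addition. Percent inhibition was plotted against concentration to give maximal and 50% displacement. 2-3 repeats.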

Take `CC(C)C[C@@H]1NC(=O)[C@@H](Cc2ccccc2)NC(=O)[C@H](CCN)NC(=O)[C@@H](NC(=O)[C@H](CCN)NC(=O)[C@@H](N)[C@@H](C)O)CCNC(=O)[C@H]([C@@H](C)O)NC(=O)[C@H](CCCCN)NC(=O)[C@H](CCCCN)NC1=O`: the Activity came to 40% in experiment [1] and 26% in experiment [2].

As for `CC(C)C[C@H]1NC(=O)[C@@H](Cc2ccccc2)NC(=O)[C@@H](CCCCN)NC(=O)[C@H](NC(=O)[C@H](CCCCN)NC(=O)[C@@H](N)[C@@H](C)O)CCCCNC(=O)[C@H]([C@@H](C)O)NC(=O)[C@@H](CCCCN)NC(=O)[C@H](CCCCN)NC1=O`, the Imax in experiment [3] was determined as 60%.

`CC(C)C[C@H]1NC(=O)[C@@H](Cc2ccccc2)NC(=O)[C@@H](CCCCN)NC(=O)[C@H](NC(=O)[C@H](CCCCN)NC(=O)[C@@H](N)[C@@H](C)O)CCNC(=O)[C@H]([C@@H](C)O)NC(=O)[C@@H](CCN)NC(=O)[C@H](CCN)NC1=O`: the Imax in experiment [3] is 64%.

Regarding `CC(C)C[C@@H]1NC(=O)[C@@H](Cc2ccccc2)NC(=O)[C@H](CCN=C(N)N)NC(=O)[C@@H](NC(=O)[C@H](CCN=C(N)N)NC(=O)[C@@H](N)[C@@H](C)O)CCNC(=O)[C@H]([C@@H](C)O)NC(=O)[C@H](CCN=C(N)N)NC(=O)[C@H](CCN=C(N)N)NC1=O`, the Activity in experiment [1] and in experiment [2] was 25% each time.

With `CC(C)C[C@H]1NC(=O)[C@@H](Cc2ccccc2)NC(=O)[C@@H](CCN)NC(=O)[C@H](NC(=O)[C@H](CCN)NC(=O)[C@@H](N)[C@@H](C)O)CCNC(=O)[C@H]([C@@H](C)O)NC(=O)[C@@H](CCN)NC(=O)[C@H](CCN)NC1=O` (stereo in doubt; form 2), the Imax in experiment [3] came to 80%.

For `CC(C)C[C@@H]1NC(=O)[C@@H](Cc2ccccc2)NC(=O)[C@@H](NC(=O)[C@H](CCN)NC(=O)[C@H](CCN)NC(=O)[C@@H](N)[C@@H](C)O)CCNC(=O)[C@H]([C@@H](C)O)NC(=O)[C@H](CCN)NC(=O)[C@H](CCN)NC1=O`, the Activity was determined as 4% in experiment [1] and 5% in experiment [2].

In experiment [3], `CC(C)C[C@H]1NC(=O)[C@H](Cc2ccccc2)NC(=O)[C@@H](CCN)NC(=O)[C@H](NC(=O)[C@H](CCN)NC(=O)[C@@H](N)[C@@H](C)O)CCNC(=O)[C@H]([C@@H](C)O)NC(=O)[C@@H](CCN)NC(=O)[C@H](CCN)NC1=O` gave an Imax of 64%.

For `CC(C)C[C@@H]1NC(=O)[C@@H](Cc2ccccc2)NC(=O)[C@H](CCN)NC(=O)[C@H](CCN)NC(=O)[C@@H](NC(=O)[C@@H](N)[C@@H](C)O)CCNC(=O)[C@H]([C@@H](C)O)NC(=O)[C@H](CCN)NC(=O)[C@H](CCN)NC1=O`, the results for the Activity in experiment [1] and in experiment [2] were 7% and 5%, respectively.

Turning to `CC(C)C[C@@H]1NC(=O)[C@@H](Cc2ccccc2)NC(=O)[C@H](CCCCN)NC(=O)[C@@H](NC(=O)[C@H](CCCCN)NC(=O)[C@@H](N)[C@@H](C)O)CCCCNC(=O)[C@H]([C@@H](C)O)NC(=O)[C@H](CCCCN)NC(=O)[C@H](CCCCN)NC1=O`, the values for the Activity in experiment [1] and in experiment [2] were 4% and 3%, respectively.

Consider `CC(C)C[C@@H]1NC(=O)[C@@H](Cc2ccccc2)NC(=O)[C@H](CCCCN)NC(=O)[C@@H](NC(=O)[C@H](CCCCN)NC(=O)[C@@H](N)[C@@H](C)O)CCNC(=O)[C@H]([C@@H](C)O)NC(=O)[C@H](CCN)NC(=O)[C@H](CCN)NC1=O`, for which the Activity in experiment [1] is given as 9%; in experiment [2], 13%.

The molecule `CC(C)C[C@H]1NC(=O)[C@@H](Cc2ccccc2)NC(=O)[C@@H](NC(=O)[C@H](CCN)NC(=O)[C@H](CCN)NC(=O)[C@@H](N)[C@@H](C)O)CCNC(=O)[C@H]([C@@H](C)O)NC(=O)[C@@H](CCN)NC(=O)[C@H](CCN)NC1=O` registered an Imax in experiment [3] of 45%.

For the molecule `CC(C)C[C@@H]1NC(=O)[C@@H](Cc2ccccc2)NC(=O)[C@H](CCN)NC(=O)[C@@H](NC(=O)[C@H](CCN)NC(=O)[C@@H](N)[C@@H](C)O)CCNC(=O)[C@H]([C@@H](C)O)NC(=O)[C@H](CCN)NC(=O)[C@H](CCN)NC1=O` (stereo in doubt; form 2), the results for the Activity in experiment [1] and in experiment [2] were 96% and 93%, respectively.

For `CC(C)C[C@H]1NC(=O)[C@@H](Cc2ccccc2)NC(=O)[C@@H](CCN)NC(=O)[C@H](NC(=O)[C@H](CCN)NC(=O)[C@@H](N)[C@@H](C)O)CCNC(=O)[C@H]([C@@H](C)O)NC(=O)[C@@H](CCCCN)NC(=O)[C@H](CCCCN)NC1=O`, the Imax in experiment [3] is 62%.

`CC(C)C[C@@H]1NC(=O)[C@@H](Cc2ccccc2)NC(=O)[C@H](CCCN)NC(=O)[C@@H](NC(=O)[C@H](CCCN)NC(=O)[C@@H](N)[C@@H](C)O)CCCNC(=O)[C@H]([C@@H](C)O)NC(=O)[C@H](CCCN)NC(=O)[C@H](CCCN)NC1=O`: the figures for the Activity in experiment [1] and in experiment [2] were 2% and 6%, respectively.

With `CC(C)C[C@@H]1NC(=O)[C@@H](Cc2ccccc2)NC(=O)[C@H](CCCCN)NC(=O)[C@@H](NC(=O)[C@H](CCCCN)NC(=O)[C@@H](N)[C@@H](C)O)CCNC(=O)[C@H]([C@@H](C)O)NC(=O)[C@H](CCCCN)NC(=O)[C@H](CCCCN)NC1=O`, the figures for the Activity in experiment [1] and in experiment [2] were 5% and 3%, respectively.

In the case of `CC(C)C[C@H]1NC(=O)[C@@H](Cc2ccccc2)NC(=O)[C@@H](CN)NC(=O)[C@H](NC(=O)[C@H](CN)NC(=O)[C@@H](N)[C@@H](C)O)CNC(=O)[C@H]([C@@H](C)O)NC(=O)[C@@H](CN)NC(=O)[C@H](CN)NC1=O`, the Imax in experiment [3] amounted to 64%.

Take `CC(C)C[C@H]1NC(=O)[C@@H](Cc2ccccc2)NC(=O)[C@@H](CCCCN)NC(=O)[C@H](NC(=O)[C@H](CCCCN)NC(=O)[C@@H](N)[C@@H](C)O)CCNC(=O)[C@H]([C@@H](C)O)NC(=O)[C@@H](CCCCN)NC(=O)[C@H](CCCCN)NC1=O`: the Imax in experiment [3] came out at 45%.

For the molecule `CC(C)C[C@H]1NC(=O)[C@@H](Cc2ccccc2)NC(=O)[C@@H](CCN)NC(=O)[C@H](CCN)NC(=O)[C@@H](NC(=O)[C@@H](N)[C@@H](C)O)CCNC(=O)[C@H]([C@@H](C)O)NC(=O)[C@@H](CCN)NC(=O)[C@H](CCN)NC1=O`, the Imax in experiment [3] was found to be 60%.

As for `CC(C)C[C@H]1NC(=O)[C@@H](Cc2ccccc2)NC(=O)[C@@H](CCN)NC(=O)[C@H](NC(=O)[C@H](CCN)NC(=O)[C@@H](N)[C@@H](C)O)CCCCNC(=O)[C@H]([C@@H](C)O)NC(=O)[C@@H](CCN)NC(=O)[C@H](CCN)NC1=O`, in experiment [3], the Imax worked out at 60%.

POLYMYXIN B: the Imax in experiment [3] is 100%.

With `CC(C)C[C@H]1NC(=O)[C@@H](Cc2ccccc2)NC(=O)[C@@H](CCN)NC(=O)[C@H](NC(=O)[C@H](CCN)NC(=O)[C@@H](N)[C@@H](C)O)CCNC(=O)[C@H]([C@@H](C)O)NC(=O)[C@@H](CCN)NC(=O)[C@H](CCN)NC1=O` (stereo in doubt; form 1), the Imax in experiment [3] is 80%.

`CC(C)C[C@H]1NC(=O)[C@H](Cc2ccccc2)NC(=O)[C@@H](CCN=C(N)N)NC(=O)[C@H](NC(=O)[C@H](CCN=C(N)N)NC(=O)[C@@H](N)[C@@H](C)O)CCNC(=O)[C@H]([C@@H](C)O)NC(=O)[C@@H](CCN=C(N)N)NC(=O)[C@H](CCN=C(N)N)NC1=O` showed an Imax in experiment [3] of 80%.

For the molecule `CC(C)C[C@H]1NC(=O)[C@@H](Cc2ccccc2)NC(=O)[C@@H](CCCN)NC(=O)[C@H](NC(=O)[C@H](CCCN)NC(=O)[C@@H](N)[C@@H](C)O)CCCNC(=O)[C@H]([C@@H](C)O)NC(=O)[C@@H](CCCN)NC(=O)[C@H](CCCN)NC1=O`, the Imax in experiment [3] was 62%.
